{"source": "ChEMBL document CHEMBL5030510", "about": "“Designed β-Hairpins Inhibit LDH5 Oligomerization and Enzymatic Activity” (J Med Chem, 2021)", "note": "Calls of active or inactive are those of the source. The rule behind the calls is not given here. Where a SMILES comes first, the peptide text is derived from it. Bridges are numbered along the chain shown (N, C = ends)."}
{"target": "T1, L-lactate dehydrogenase A chain (Homo sapiens, UniProt P00338)", "assay": "Inhibition of recombinant full length N-terminal His-tagged human LDHA expressed in Escherichia coli using pyruvate as substrate and NADH as cofactor incubated for 2 hrs by fluorescence assay", "procedure,_shortened": "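Reassociation activity assay: 900 nM LDHA stock in phosphate pH 7.4/EDTA/0.05% BSA, acidified 2 min with glycine pH 2.5/BSA. Peptide added in 0.25 M phosphate pH 7.6 and incubated 2 h at RT. Aliquot diluted, then pyruvate (3 mM final) and NADH (0.3 mM final) added. IC50 from dose-response fit.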", "units": {"IC50": "µM"}}
{"smiles": "CC(C)C[C@@H]1NC(=O)[C@H](CCCNC(=N)N)NC(=O)[C@H](CCCNC(=N)N)NC(=O)[C@@H](NC(=O)CN)CSSC[C@@H](C(=O)N[C@@H](CCCNC(=N)N)C(=O)NCC(=O)N[C@@H](CCCNC(=N)N)C(=O)O)NC(=O)[C@H](C(C)C)NC(=O)[C@H]([C@@H](C)O)NC(=O)[C@H](Cc2ccccc2)NC(=O)[C@@H]2CSSC[C@H](NC1=O)C(=O)N[C@@H]([C@@H](C)O)C(=O)NCC(=O)N[C@@H](CCC(N)=O)C(=O)N[C@@H](CCCNC(=N)N)C(=O)N2", "IC50": "> 40"}
{"smiles": "CC[C@H](C)[C@@H]1NC(=O)[C@H](Cc2ccc(O)cc2)NC(=O)[C@H](CC(N)=O)NC(=O)[C@@H]2CSSC[C@H](NC(=O)[C@H](CC(C)C)NC(=O)[C@H](CCCNC(=N)N)NC(=O)[C@H](CCCNC(=N)N)NC(=O)[C@@H](NC(=O)CN)CSSC[C@@H](C(=O)N[C@@H](CCCNC(=N)N)C(=O)NCC(=O)N[C@@H](CCCNC(=N)N)C(=O)O)NC1=O)C(=O)N[C@@H](Cc1ccc(O)cc1)C(=O)N[C@@H](CCCCN)C(=O)N[C@@H](CCC(N)=O)C(=O)N[C@@H](CC(C)C)C(=O)N2", "IC50": "> 40"}
{"smiles": "CC(C)C[C@@H]1NC(=O)[C@H](CCCNC(=N)N)NC(=O)[C@H](CCCNC(=N)N)NC(=O)[C@@H](NC(=O)CN)CSSC[C@@H](C(=O)N[C@@H](CCCNC(=N)N)C(=O)NCC(=O)N[C@@H](CCCNC(=N)N)C(=O)O)NC(=O)[C@H](Cc2ccc(O)cc2)NC(=O)[C@H]([C@@H](C)O)NC(=O)[C@H](C(C)C)NC(=O)[C@@H]2CSSC[C@H](NC1=O)C(=O)N[C@@H](Cc1ccc(O)cc1)C(=O)N[C@@H](CCCCN)C(=O)N[C@@H](CCC(N)=O)C(=O)N[C@@H](CCCNC(=N)N)C(=O)N2", "IC50": 36.6}
{"smiles": "CC[C@H](C)[C@@H]1NC(=O)CNC(=O)[C@H](CCCNC(=N)N)NC(=O)[C@H](Cc2ccc(O)cc2)NC(=O)[C@@H]2CSSC[C@H](NC1=O)C(=O)N[C@@H](Cc1ccc(O)cc1)C(=O)N[C@@H](CCCNC(=N)N)C(=O)N[C@@H](CCCNC(=N)N)C(=O)N[C@H](C(=O)N[C@@H](CCCNC(=N)N)C(=O)NCC(=O)O)CSSC[C@H](NC(=O)[C@H](Cc1c[nH]c3ccccc13)NC(=O)[C@@H](N)CCCCN)C(=O)N[C@@H](Cc1ccccc1)C(=O)N[C@@H](CCCNC(=N)N)C(=O)N[C@@H](C(C)C)C(=O)N2", "IC50": 29.1}
{"smiles": "CC(C)C[C@@H]1NC(=O)[C@H](CCCNC(=N)N)NC(=O)[C@H](CCCNC(=N)N)NC(=O)[C@@H](NC(=O)CN)CSSC[C@@H](C(=O)N[C@@H](CCCNC(=N)N)C(=O)NCC(=O)N[C@@H](CCCNC(=N)N)C(=O)O)NC(=O)[C@H](C(C)C)NC(=O)[C@H](CCC(N)=O)NC(=O)[C@H](CCCNC(=N)N)NC(=O)[C@@H]2CSSC[C@H](NC1=O)C(=O)N[C@@H](Cc1ccc(O)cc1)C(=O)N[C@@H](CCCCN)C(=O)N[C@@H](CCC(N)=O)C(=O)NCC(=O)N2", "IC50": 41.4}
{"smiles": "CC[C@H](C)[C@H](NC(=O)CNC(=O)[C@H](CC(N)=O)NC(=O)[C@H](CCC(N)=O)NC(C)=O)C(=O)N[C@@H](CO)C(=O)N[C@@H](CC(=O)O)C(=O)N[C@@H](CC(C)C)C(=O)N[C@H](C(=O)N[C@@H](CCCCN)C(N)=O)C(C)C", "IC50": "> 40"}
{"smiles": "CC(C)C[C@@H]1NC(=O)[C@H](CCCNC(=N)N)NC(=O)[C@H](CCCNC(=N)N)NC(=O)[C@@H](NC(=O)CN)CSSC[C@@H](C(=O)N[C@@H](CCCNC(=N)N)C(=O)NCC(=O)N[C@@H](CCCNC(=N)N)C(=O)O)NC(=O)[C@H](C(C)C)NC(=O)[C@H]([C@@H](C)O)NC(=O)[C@H](Cc2ccccc2)NC(=O)[C@@H]2CSSC[C@H](NC1=O)C(=O)N[C@@H](CC(=O)O)C(=O)N[C@@H](CCCNC(=N)N)C(=O)N[C@@H](Cc1ccccc1)C(=O)N[C@@H](C)C(=O)N2", "note": "(H-GCRRLCDRFACFTVCRGR-OH; disulfide 2-15, 6-11)", "IC50": "> 40"}
{"smiles": "CC(C)C[C@@H]1NC(=O)[C@H](CCCNC(=N)N)NC(=O)[C@H](CCCNC(=N)N)NC(=O)[C@@H](NC(=O)CN)CSSC[C@@H](C(=O)N[C@@H](CCCNC(=N)N)C(=O)NCC(=O)N[C@@H](CCCNC(=N)N)C(=O)O)NC(=O)[C@H](C(C)C)NC(=O)[C@H](CC(C)C)NC(=O)[C@H](CC(=O)O)NC(=O)[C@@H]2CSSC[C@H](NC1=O)C(=O)N[C@@H](Cc1ccc(O)cc1)C(=O)N[C@@H](CCCCN)C(=O)N[C@@H](CCC(N)=O)C(=O)N[C@@H](CCCNC(=N)N)C(=O)N2", "IC50": 27.3}
{"smiles": "CC(=O)N1CCC[C@H]1C(=O)N[C@H](C(=O)N[C@@H](CCC(N)=O)C(=O)N[C@@H](CCCNC(=N)N)C(=O)N[C@H](C(=O)NCC(N)=O)[C@@H](C)O)C(C)C", "IC50": "> 40"}
{"smiles": "CC(C)C[C@@H]1NC(=O)[C@H](CCCNC(=N)N)NC(=O)[C@H](CCCNC(=N)N)NC(=O)[C@@H](NC(=O)CN)CSSC[C@@H](C(=O)N[C@@H](CCCNC(=N)N)C(=O)NCC(=O)N[C@@H](CCCNC(=N)N)C(=O)O)NC(=O)[C@H](C(C)C)NC(=O)[C@H]([C@@H](C)O)NC(=O)[C@H](Cc2ccccc2)NC(=O)[C@@H]2CSSC[C@H](NC1=O)C(=O)N[C@@H](Cc1ccc(O)cc1)C(=O)N[C@@H](CCCCN)C(=O)N[C@@H](CCC(N)=O)C(=O)N[C@@H](CCCNC(=N)N)C(=O)N2", "IC50": 24}
{"smiles": "CC[C@H](C)[C@@H]1NC(=O)CNC(=O)[C@H](CCCNC(=N)N)NC(=O)[C@H](Cc2ccc(O)cc2)NC(=O)[C@@H]2CSSC[C@H](NC1=O)C(=O)N[C@@H](C(C)C)C(=O)N[C@@H]([C@@H](C)O)C(=O)N[C@@H](Cc1ccc(O)cc1)C(=O)N[C@H](C(=O)N[C@@H](CCCNC(=N)N)C(=O)NCC(=O)N[C@@H](CCCNC(=N)N)C(=O)O)CSSC[C@H](NC(=O)CN)C(=O)N[C@@H](CCCNC(=N)N)C(=O)N[C@@H](CCCNC(=N)N)C(=O)N[C@@H](CC(C)C)C(=O)N2", "note": "(H-GCRRLCYRGICVTYCRGR-OH; disulfide 2-15, 6-11)", "IC50": 24.8}
{"smiles": "CC(C)C[C@@H]1NC(=O)[C@H](CCCNC(=N)N)NC(=O)[C@H](CCCNC(=N)N)NC(=O)[C@@H](NC(=O)CN)CSSC[C@@H](C(=O)N[C@@H](CCCNC(=N)N)C(=O)NCC(=O)N[C@@H](CCCNC(=N)N)C(=O)O)NC(=O)[C@H](C(C)C)NC(=O)[C@H]([C@@H](C)O)NC(=O)[C@H](Cc2ccccc2)NC(=O)[C@@H]2CSSC[C@H](NC1=O)C(=O)N[C@@H](Cc1c[nH]c3ccccc13)C(=O)N[C@@H](Cc1ccccc1)C(=O)N[C@@H](CCCNC(=N)N)C(=O)N[C@@H](Cc1ccc(O)cc1)C(=O)N2", "IC50": 4.5}
{"smiles": "CC(=O)NCC(=O)N[C@@H](CC(N)=O)C(=O)N[C@@H](Cc1ccc(O)cc1)C(=O)N[C@H](C(=O)N[C@@H](Cc1c[nH]c2ccccc12)C(=O)N[C@@H](CC(C)C)C(N)=O)[C@@H](C)O", "IC50": "> 40"}
{"smiles": "CC(C)C[C@@H]1NC(=O)[C@H](CCCNC(=N)N)NC(=O)[C@H](CCCNC(=N)N)NC(=O)[C@@H](NC(=O)CN)CSSC[C@@H](C(=O)N[C@@H](CCCNC(=N)N)C(=O)NCC(=O)N[C@@H](CCCNC(=N)N)C(=O)O)NC(=O)[C@H](C(C)C)NC(=O)[C@H]([C@@H](C)O)NC(=O)[C@H](Cc2ccccc2)NC(=O)[C@@H]2CSSC[C@H](NC1=O)C(=O)N[C@@H](CC(=O)O)C(=O)N[C@@H](CCCNC(=N)N)C(=O)N[C@@H](Cc1ccccc1)C(=O)N[C@@H](Cc1c[nH]c3ccccc13)C(=O)N2", "IC50": 10.4}
{"target": "T1, L-lactate dehydrogenase A chain", "assay": "Binding affinity to recombinant full length N-terminal His-tagged human LDHA expressed in Escherichia coli assessed as reduction in fluorecence recovery measured after 2 hrs by tryptophan fluorescence emission assay", "procedure,_shortened": "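Intrinsic Trp fluorescence: 4 µM LDHA (stock) dissociated 2 min in 0.1 M glycine pH 2.5, then peptide added in 0.25 M phosphate pH 7.6, 1 mM EDTA. No-LDHA blank subtracted. Zero set at pH 2.5 and maximum at the pH 2.5→7.4 control. LDH5 final 0.6 µM.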"}
{"smiles": "CC(C)C[C@@H]1NC(=O)[C@H](CCCNC(=N)N)NC(=O)[C@H](CCCNC(=N)N)NC(=O)[C@@H](NC(=O)CN)CSSC[C@@H](C(=O)N[C@@H](CCCNC(=N)N)C(=O)NCC(=O)N[C@@H](CCCNC(=N)N)C(=O)O)NC(=O)[C@H](C(C)C)NC(=O)[C@H]([C@@H](C)O)NC(=O)[C@H](Cc2ccccc2)NC(=O)[C@@H]2CSSC[C@H](NC1=O)C(=O)N[C@@H](CC(=O)O)C(=O)N[C@@H](CCCNC(=N)N)C(=O)N[C@@H](Cc1ccccc1)C(=O)N[C@@H](C)C(=O)N2", "note": "(H-GCRRLCDRFACFTVCRGR-OH; disulfide 2-15, 6-11)", "Activity": "inactive"}
{"smiles": "CC[C@H](C)[C@@H]1NC(=O)CNC(=O)[C@H](CCCNC(=N)N)NC(=O)[C@H](Cc2ccc(O)cc2)NC(=O)[C@@H]2CSSC[C@H](NC1=O)C(=O)N[C@@H](C(C)C)C(=O)N[C@@H]([C@@H](C)O)C(=O)N[C@@H](Cc1ccc(O)cc1)C(=O)N[C@H](C(=O)N[C@@H](CCCNC(=N)N)C(=O)NCC(=O)N[C@@H](CCCNC(=N)N)C(=O)O)CSSC[C@H](NC(=O)CN)C(=O)N[C@@H](CCCNC(=N)N)C(=O)N[C@@H](CCCNC(=N)N)C(=O)N[C@@H](CC(C)C)C(=O)N2", "note": "(H-GCRRLCYRGICVTYCRGR-OH; disulfide 2-15, 6-11)", "Activity": "Dose-Dependent Effect"}
